In ChEMBL document CHEMBL1144446, “Synthesis and Src kinase inhibitory activity of 2-phenyl- and 2-thienyl-7-phenylaminothieno[3,2-b]pyridine-6-carbonitriles” (J Med Chem, 2005):

What was measured:
[1] = molecular target: Proto-oncogene tyrosine-protein kinase Src (Homo sapiens, UniProt P12931); test: Inhibition of Src protein tyrosine kinase in LANCE format enzyme assay
[2] = Plasma concentration upon oral dose at 50 mg/kg in mouse after 24 hours; format: ADME, organism-based; design: dose 50 mg/kg, route oral
Summary of the method: (§1)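 Nude mice received one oral dose of 50 mg/kg in a vehicle of 0.5% methylcellulose and 0.4% Tween 80. Plasma was sampled at 4 and 24 h and analyzed for the amount of parent compound remaining, reported in µg/mL.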

[3] = Plasma concentration upon oral dose at 50 mg/kg in mouse after 4 hours; format: ADME, organism-based; design: dose 50 mg/kg, route oral; summary of the method: as §1
[4] = test system: K562; test: cells; conditions: Homo sapiens

Sequence of Proto-oncogene tyrosine-protein kinase Src (P12931 2-536 limits assumed): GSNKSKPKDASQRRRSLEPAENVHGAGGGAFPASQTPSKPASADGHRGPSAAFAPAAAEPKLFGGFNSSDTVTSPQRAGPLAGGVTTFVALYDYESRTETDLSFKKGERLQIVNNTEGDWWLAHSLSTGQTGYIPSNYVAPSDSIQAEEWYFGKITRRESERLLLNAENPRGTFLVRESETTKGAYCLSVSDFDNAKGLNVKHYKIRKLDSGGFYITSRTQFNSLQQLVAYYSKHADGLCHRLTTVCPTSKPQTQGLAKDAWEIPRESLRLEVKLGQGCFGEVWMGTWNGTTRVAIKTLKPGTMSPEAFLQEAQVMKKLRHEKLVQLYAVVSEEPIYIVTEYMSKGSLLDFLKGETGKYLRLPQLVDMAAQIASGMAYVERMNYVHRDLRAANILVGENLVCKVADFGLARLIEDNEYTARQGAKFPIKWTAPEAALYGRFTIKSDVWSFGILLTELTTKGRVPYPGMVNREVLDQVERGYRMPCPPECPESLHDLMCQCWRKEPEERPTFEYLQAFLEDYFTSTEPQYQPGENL

Row | SMILES | IC50 [1] | concentration at 24 h [2] | concentration at 4 h [3] | IC50 [4]
1 | COc1cc(Nc2c(C#N)cnc3cc(-c4ccc(C(=O)N(C)C)cc4)sc23)c(Cl)cc1Cl | 23 nM | – | – | –
2 | COc1cc(Nc2c(C#N)cnc3cc(-c4csc(CN5CCN(C)CC5)c4)sc23)c(Cl)cc1Cl | – | 320 ng/mL | 1000 ng/mL | –
3 | COc1cc(Nc2c(C#N)cnc3cc(-c4ccc(CN5CCN(CCO)CC5)cc4)sc23)c(Cl)cc1Cl | 7.4 nM | 69 ng/mL | 1700 ng/mL | –
4 | COc1cc(Nc2c(C#N)cnc3cc(-c4ccc(CN(C)C)cc4)sc23)c(Cl)cc1Cl | 9.1 nM | 2 ng/mL | 200 ng/mL | –
5 | CCN1CCN(Cc2ccc(-c3cc4ncc(C#N)c(Nc5cc(OC)c(Cl)cc5Cl)c4s3)cc2)CC1 | 8.2 nM | – | – | –
6 | CN(C)Cc1ccc(-c2cc3ncc(C#N)c(Nc4ccc(Cl)cc4Cl)c3s2)cc1 | 53 nM | – | – | –
7 | COc1cc(Nc2c(C#N)cnc3cc(-c4ccc(CN5CCSCC5)cc4)sc23)c(Cl)cc1Cl | 52 nM | – | – | –
8 | COc1cc(Nc2c(C#N)cnc3cc(-c4ccc(CN5CCNCC5)cc4)sc23)c(Cl)cc1Cl | 7.2 nM | 3 ng/mL | 1100 ng/mL | –
9 | CN1CCN(Cc2cc(-c3cc4ncc(C#N)c(Nc5ccc(Cl)cc5Cl)c4s3)cs2)CC1 | 67 nM | – | – | –
10 | CN1CCN(Cc2ccc(-c3cc4ncc(C#N)c(Nc5ccc(Oc6ccccc6)cc5)c4s3)cc2)CC1 | 140 nM | – | – | –
11 | COc1cc(Nc2c(C#N)cnc3cc(-c4ccc(CN5CCCCC5)cc4)sc23)c(Cl)cc1Cl | 17 nM | – | – | –
12 | CCOc1cc(Nc2c(C#N)cnc3cc(-c4ccc(CN5CCN(C)CC5)cc4)sc23)c(Cl)cc1Cl | 980 nM | – | – | –
13 | COc1cc(Nc2c(C#N)cnc3cc(-c4ccc(CN5CCN(C)CC5)cc4)sc23)c(Cl)cc1Cl | – | 400 ng/mL | 2200 ng/mL | 32 nM
14 | COc1cc(Nc2c(C#N)cnc3cc(-c4ccc(CCN(C)C)cc4)sc23)c(Cl)cc1Cl | 8.8 nM | – | – | –
15 | COc1cc(Nc2c(C#N)cnc3cc(-c4ccsc4CN4CCN(C)CC4)sc23)c(Cl)cc1Cl | 420 nM | – | – | –
16 | COc1cc(Nc2c(C#N)cnc3cc(-c4ccc(C(=O)N5CCN(C)CC5)cc4)sc23)c(Cl)cc1Cl | 13 nM | 59 ng/mL | 1600 ng/mL | –
17 | CCCCNCc1ccc(-c2cc3ncc(C#N)c(Nc4cc(OC)c(Cl)cc4Cl)c3s2)cc1 | 11 nM | – | – | –
18 | COc1cc(Nc2c(C#N)cnc3cc(-c4ccc(N(C)C)cc4)sc23)c(Cl)cc1Cl | 110 nM | – | – | –
19 | CCOc1cc(Nc2c(C#N)cnc3cc(-c4csc(CN5CCN(C)CC5)c4)sc23)c(Cl)cc1Cl | 1300 nM | – | – | –
20 | COc1cc(Nc2c(C#N)cnc3cc(-c4ccc(CCN5CCN(C)CC5)cc4)sc23)c(Cl)cc1Cl | 15 nM | – | – | –
21 | COc1cc(Nc2c(C#N)cnc3cc(OCCCN4CCN(C)CC4)c(OC)cc23)c(Cl)cc1Cl [BOSUTINIB] | – | – | – | 20 nM
